The values that follow come from ChEMBL document CHEMBL1135664, “Structure-activity relationships of 1-alkyl-5-(3,4-dichlorophenyl)- 5-[2-[(3-substituted)-1-azetidinyl]ethyl]-2-piperidones. 1. Selective antagonists of the neurokinin-2 receptor” (J Med Chem, 2002).

One experiment has as its target T1, Substance-K receptor (Oryctolagus cuniculus, UniProt P79218).
T1 sequence (P79218 whole entry): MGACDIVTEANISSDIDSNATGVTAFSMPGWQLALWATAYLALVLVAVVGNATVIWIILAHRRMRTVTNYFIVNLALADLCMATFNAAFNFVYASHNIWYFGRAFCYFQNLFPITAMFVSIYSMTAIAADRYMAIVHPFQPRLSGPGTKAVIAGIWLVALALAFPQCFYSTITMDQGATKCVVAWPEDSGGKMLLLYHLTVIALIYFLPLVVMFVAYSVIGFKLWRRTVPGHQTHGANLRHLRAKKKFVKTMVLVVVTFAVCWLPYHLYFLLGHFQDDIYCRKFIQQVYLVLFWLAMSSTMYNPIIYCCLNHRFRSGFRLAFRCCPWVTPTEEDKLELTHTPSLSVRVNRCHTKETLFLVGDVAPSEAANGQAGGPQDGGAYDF
The experiment in a line: Functional potency against Tachykinin receptor 2 (NK2) in rabbit pulmonary artery assay. Particulars: read-out: pA2 (converted). The method, boiled down: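 Rabbit pulmonary artery preparation; antagonism of contractions evoked by the selective NK2 agonist [β-ala8]NKA(4–10); result expressed as pA2. Each determination n ≥ 2, every experiment run in triplicate.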

The species named for the next experiment is Homo sapiens. The experiment in a line: In vitro microsomal stability in human liver microsomes (HLM). It counts as functional. Background: Liver microsomes are vesicles of endoplasmic reticulum, rich in cytochrome P450 enzymes.

A word on the half-life: it is the time in which the quantity being followed falls by half.

For the molecule `O=C1CCC(CCN2CC(N3CCOCC3)C2)(c2ccc(Cl)c(Cl)c2)CN1CC1CC1` (stereo not drawn), the Kb on Substance-K receptor was 7.94 nM. Further, the half-life in the experiment filed under Homo sapiens is 120 min.
Take `O=C1CCC(CCN2CC(N3CC[S+]([O-])CC3)C2)(c2ccc(Cl)c(Cl)c2)CN1Cc1ccccc1` (stereo not drawn): the Kb on Substance-K receptor was 0.631 nM.
For the molecule `O=C1CCC(CCN2CCC(O)(c3ccccc3)CC2)(c2ccc(Cl)c(Cl)c2)CN1Cc1ccccc1` (stereo not drawn), the Kb on Substance-K receptor is 1.26 nM. This molecule registered a half-life in the experiment filed under Homo sapiens of 30 min.
Consider `O=C1CCC(CCN2CC(N3CCOCC3=O)C2)(c2ccc(Cl)c(Cl)c2)CN1Cc1ccccc1` (stereo not drawn), for which the Kb on Substance-K receptor was 2.51 nM.
As for `NC(=O)N1CCN(C2CN(CCC3(c4ccc(Cl)c(Cl)c4)CCC(=O)N(CC4CC4)C3)C2)CC1` (stereo not drawn), the Kb at Substance-K receptor was 5.01 nM.
Turning to `O=C1CCC(CCN2CC(N3CCOCC3)C2)(c2ccc(Cl)c(Cl)c2)CN1` (stereo not drawn), at Substance-K receptor, the Kb was above 10000 nM.
With `CN(CCO)C1CN(CCC2(c3ccc(Cl)c(Cl)c3)CCC(=O)N(Cc3ccccc3)C2)C1` (stereo not drawn), on Substance-K receptor, the Kb was 3.16 nM.
The same measure, in the same setting: under `CN(C)S(=O)(=O)N1CCN(C2CN(CCC3(c4ccc(Cl)c(Cl)c4)CCC(=O)N(CC4CC4)C3)C2)CC1` (stereo not drawn) stands 10 nM; under `O=C(O)C1CCN(C2CN(CCC3(c4ccc(Cl)c(Cl)c4)CCC(=O)N(CC4CC4)C3)C2)CC1` (stereo not drawn), 0.398 nM; under `O=C1CCC(CCN2CC(N3CCNCC3)C2)(c2ccc(Cl)c(Cl)c2)CN1Cc1ccccc1` (stereo not drawn), 5.01 nM.
On to `NC1CCN(C2CN(CCC3(c4ccc(Cl)c(Cl)c4)CCC(=O)N(CC4CC4)C3)C2)CC1` (stereo not drawn), for which, at Substance-K receptor, the Kb is 2 nM. This molecule also returned a half-life in the experiment listed under Homo sapiens of 30 min.
On to `CS(=O)(=O)N1CCN(C2CN(CCC3(c4ccc(Cl)c(Cl)c4)CCC(=O)N(Cc4ccccc4)C3)C2)CC1` (stereo not drawn), for which, on Substance-K receptor, the Kb is 0.631 nM.
Take `O=C1CCC(CCN2CC(N3CCOCC3)C2)(c2ccc(Cl)c(Cl)c2)CN1Cc1ccccc1` (stereo not drawn): at Substance-K receptor, the Kb is 0.501 nM. The half-life in the experiment filed under Homo sapiens worked out at 70 min.
As to `O=C1CCC(CCN2CC(N3CCS(=O)(=O)CC3)C2)(c2ccc(Cl)c(Cl)c2)CN1Cc1ccccc1` (stereo not drawn), the Kb on Substance-K receptor is 1.26 nM.
As to `CC(=O)N1CCN(C2CN(CCC3(c4ccc(Cl)c(Cl)c4)CCC(=O)N(Cc4ccccc4)C3)C2)CC1` (stereo not drawn), on Substance-K receptor, the Kb is 1.58 nM.
With `O=C1CCC(CCN2CC(N3CCC(O)CC3)C2)(c2ccc(Cl)c(Cl)c2)CN1Cc1ccccc1` (stereo not drawn), at Substance-K receptor, the Kb was 0.0794 nM.
On to `O=C1CC[C@@](CCN2CC(N3CCOCC3)C2)(c2ccc(Cl)c(Cl)c2)CN1CC1CCCCC1`, for which, on Substance-K receptor, the Kb is 631 nM. The molecule also yielded a half-life in the experiment filed under Homo sapiens of 84 min.
On to `O=C1CCN(C2CN(CCC3(c4ccc(Cl)c(Cl)c4)CCC(=O)N(CC4CC4)C3)C2)CC1` (stereo not drawn), for which the Kb at Substance-K receptor is 1.26 nM.
For the molecule `Cc1cccc(CN2CC(CCN3CC(N4CCOCC4)C3)(c3ccc(Cl)c(Cl)c3)CCC2=O)c1` (stereo not drawn), the Kb on Substance-K receptor is 2.51 nM.
`O=C1CCC(CCN2CC(N3CCOCC3)C2)(c2ccc(Cl)c(Cl)c2)CN1Cc1ccc(F)cc1` (stereo not drawn): the Kb at Substance-K receptor is 20 nM.
Still for that read-out and setting: the figure for `O=C1CCC(CCN2CC(N3C4CCC3CC(O)C4)C2)(c2ccc(Cl)c(Cl)c2)CN1Cc1ccccc1` (stereo not drawn) is 0.631 nM.
Regarding `CN(CC(CCN1CCC(O)(c2ccccc2)CC1)c1ccc(Cl)c(Cl)c1)C(=O)c1ccccc1` (stereo not drawn), the Kb on Substance-K receptor is 0.316 nM. The same molecule came in with a half-life in the experiment filed under Homo sapiens below 10 min.
`O=C1CCC(CCN2CC(N3CCOCC3)C2)(c2ccc(Cl)c(Cl)c2)CN1C1CCCCC1` (stereo not drawn): the Kb at Substance-K receptor is 0.126 nM. The half-life in the experiment filed under Homo sapiens was below 10 min.
For `CN1CCN(C2CN(CCC3(c4ccc(Cl)c(Cl)c4)CCC(=O)N(Cc4ccccc4)C3)C2)CC1` (stereo not drawn), at Substance-K receptor, the Kb was 15.8 nM.
Take `Cc1ccccc1CN1CC(CCN2CC(N3CCOCC3)C2)(c2ccc(Cl)c(Cl)c2)CCC1=O` (stereo not drawn): at Substance-K receptor, the Kb was 0.501 nM.
Consider `O=C1CCC(CCN2CC(N3CCOCC3)C2)(c2ccc(Cl)c(Cl)c2)CN1Cc1ccncc1` (stereo not drawn), for which the Kb at Substance-K receptor is 100 nM.
With `CC(=O)NC1CCN(C2CN(CCC3(c4ccc(Cl)c(Cl)c4)CCC(=O)N(CC4CC4)C3)C2)CC1` (stereo not drawn), on Substance-K receptor, the Kb is 15.8 nM.
Turning to `O=C1CCC(CCN2CC(N3CCCOCC3)C2)(c2ccc(Cl)c(Cl)c2)CN1Cc1ccccc1` (stereo not drawn), on Substance-K receptor, the Kb is 2 nM.
Regarding `CNS(=O)(=O)N1CCN(C2CN(CCC3(c4ccc(Cl)c(Cl)c4)CCC(=O)N(CC4CC4)C3)C2)CC1` (stereo not drawn), the Kb at Substance-K receptor was 3.16 nM.
On to `O=C1CCC(CCN2CC(N3CCOCC3)C2)(c2ccc(Cl)c(Cl)c2)CN1CC1CCCCC1` (stereo not drawn), for which the Kb at Substance-K receptor is 1.26 nM. Further, in the experiment listed under Homo sapiens, the half-life came out at 70 min.
As for `NS(=O)(=O)N1CCN(C2CN(CCC3(c4ccc(Cl)c(Cl)c4)CCC(=O)N(CC4CC4)C3)C2)CC1` (stereo not drawn), the Kb at Substance-K receptor was 1.26 nM. Further, the half-life in the experiment filed under Homo sapiens is above 120 min.
With `O=C1CCC(CCN2CC(N3CCC(O)C3)C2)(c2ccc(Cl)c(Cl)c2)CN1Cc1ccccc1` (stereo not drawn), the Kb at Substance-K receptor was 2 nM.
Take `O=C1CCC(CCN2CC(N3CCC(O)CC3)C2)(c2ccc(Cl)c(Cl)c2)CN1CC1CC1` (stereo not drawn): on Substance-K receptor, the Kb was 1.58 nM.
In the case of `CS(=O)(=O)NC1CCN(C2CN(CCC3(c4ccc(Cl)c(Cl)c4)CCC(=O)N(CC4CC4)C3)C2)CC1` (stereo not drawn), the Kb on Substance-K receptor is 10 nM.
For the molecule `CCOC1CCN(C2CN(CCC3(c4ccc(Cl)c(Cl)c4)CCC(=O)N(CC4CC4)C3)C2)CC1` (stereo not drawn), the Kb at Substance-K receptor is 6.31 nM.
In the case of `CS(=O)(=O)N1CCN(C2CN(CCC3(c4ccc(Cl)c(Cl)c4)CCC(=O)N(CC4CC4)C3)C2)CC1` (stereo not drawn), the Kb on Substance-K receptor was 3.16 nM. For the same molecule, the half-life in the experiment filed under Homo sapiens is below 10 min.
On to `O=C1CCC(CCN2CC(N3CCCC(O)C3)C2)(c2ccc(Cl)c(Cl)c2)CN1Cc1ccccc1` (stereo not drawn), for which the Kb on Substance-K receptor was 2 nM.
As to `O=C1CCC(CCN2CC(N3CCSCC3)C2)(c2ccc(Cl)c(Cl)c2)CN1Cc1ccccc1` (stereo not drawn), the Kb on Substance-K receptor was 1 nM.
On to `O=C1CC[C@](CCN2CC(N3CCOCC3)C2)(c2ccc(Cl)c(Cl)c2)CN1CC1CCCCC1`, for which, in the experiment listed under Homo sapiens, the half-life is 14 min.
With `CC(=O)NC1(c2ccccc2)CCN(C2CN(CCC3(c4ccc(Cl)c(Cl)c4)CCC(=O)N(CC4CC4)C3)C2)CC1` (stereo not drawn), the Kb on Substance-K receptor was 3.16 nM.
As to `O=C1CCC(CCN2CC(N3CCNCC3)C2)(c2ccc(Cl)c(Cl)c2)CN1CC1CC1` (stereo not drawn), on Substance-K receptor, the Kb was 12.6 nM.
Take `O=C1CCC(CCN2CC(N3CCOC(c4ccccc4)C3)C2)(c2ccc(Cl)c(Cl)c2)CN1Cc1ccccc1` (stereo not drawn): on Substance-K receptor, the Kb was 10 nM.
Regarding `Cc1ccc(CN2CC(CCN3CC(N4CCOCC4)C3)(c3ccc(Cl)c(Cl)c3)CCC2=O)cc1` (stereo not drawn), the Kb on Substance-K receptor was 6.31 nM.
